For nine compounds, Activity results are on record in ChEMBL document CHEMBL1148971, “Bioactive rearranged and halogenated semisynthetic derivatives of the marine natural product sarcophine” (J Nat Prod, 2004).

Calls of active or inactive are those of the source. The calls are words filed in the database; no cut-off is given here.

Common to all, as to type: functional, cell-based
Assay [1] concerns +SA cell. Kind of assay: Antiproliferative activity against mouse +SA cells assessed as decrease in cell growth up to 100 uM after 4 days by MTT assay. A digest of the protocol:
(§1)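 Highly malignant +SA mouse mammary epithelial cells were grown in serum-free medium with 10 ng/mL EGF and 10 µg/mL insulin as mitogens. Cells were seeded at 5 × 10^4 cells/well, 6 wells per group, and fed medium containing compound over 0.01-1000 µM for 4 days. Viable cell number was read by MTT colorimetric assay and reported as mean cell count/well + SEM.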
Background: Formazan colour is commonly taken as a measure of viable cells.

Assay [2] concerns +SA cell. Kind of assay: Antiproliferative activity against mouse +SA cells assessed as decrease in cell growth at 100 to 1000 uM after 4 days by MTT assay. The procedure, abridged: as §1
For assay [3], the system named is +SA cell. Kind of assay: Antiproliferative activity against mouse +SA cells assessed as decrease in cell growth at 0 to 10 uM after 4 days by MTT assay. The procedure, abridged:
as §1

`CC1=C2CC/C(C)=C/CC/C(C)=C/CC/C(C)=C/[C@@H]2OC1=O`: in assay [1], the result was Active. Same read-out and setting: the result for `CC1=C2CC/C(C)=C/CC[C@@H](C)C(=O)CC/C(C)=C/[C@@H]2OC1=O` reads “inactive”. With `CC1=C2CC/C(C)=C/CC[C@]3(C)O[C@H]3CC/C(C)=C/[C@@H]2OC1=O`, the outcome in assay [2] was Active. Besides, in assay [3], the outcome was inactive. As to `CC1=C2CC[C@H](C)[C@H]3CC[C@](C)(O)[C@H](CC/C(C)=C/[C@@H]2OC1=O)O3` (mixture of isomers), the outcome in assay [1] was inactive.

Regarding `CC1=C2CC[C@@](C)(O)CCC[C@](C)(O)[C@@H]3CC[C@@](C)(C[C@@H]2OC1=O)O3` (relative stereo), the outcome in assay [1] was inactive. Same read-out and setting: then `CC1=C2CC[C@H](C)[C@@H]3CC[C@](C)(O)[C@H](CC/C(C)=C/[C@@H]2OC1=O)O3` (relative stereo), with “inactive”; and `CC1=C2CC[C@H](C)[C@@H]3CC[C@](C)(O)[C@H](CC[C@@](C)(O)C[C@@H]2OC1=O)O3` (relative stereo), with “inactive”. Still for that read-out and setting: then `CC1=C2CC[C@]3(C)O[C@@H](CC/C(C)=C/[C@@H]2OC1=O)[C@@](C)(O)CC[C@@H]3Br` (relative stereo), with “Active”.

As to `CC1=C2CC[C@]3(C)O[C@@H](CC/C(C)=C/[C@@H]2OC1=O)[C@@](C)(O)CC[C@H]3Br` (relative stereo), the result in assay [1] was inactive.
